One assay deals with HEK293. Nature of the assay: Residual mouse GAT4-mediated [3H]GABA uptake expressed in human HEK cells at 100 uM.
Assay [1] has as its target Sodium- and chloride-dependent GABA transporter 1 (Mus musculus) (UniProt P31648). Description: Residual mouse GAT1-mediated [3H]GABA uptake expressed in human HEK cells at 100 uM. The note with it: HEK293.
Assay [2] relates to GABA transporter Slc6a13 (Mus musculus). Nature of the assay: Residual mouse GAT3-mediated [3H]GABA uptake expressed in human HEK cells at 100 uM. The note with it: HEK293.
Assay [3] has as its system betaine/GABA transporter BGT-1 (Slc6a12, Mus musculus). Description: Residual mouse GAT2-mediated [3H]GABA uptake expressed in human HEK cells at 100 uM. The note with it: HEK293.
Assay [4] can be described thus: Inhibition of mouse GAT4-mediated [3H]GABA uptake expressed in human HEK cells. In kind it is cell-based. The note with it: HEK293. The essentials: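 Specific [3H]GABA uptake was measured at the murine transporter subtype, and results are given as pIC50 ± SEM from three independent experiments, each run in triplicate.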
The nature of assay [5]: Inhibition of GAT mediated [3H]GABA uptake in rat brain synaptosomes. In kind it is subcellular.
The target of assay [6] is Sodium- and chloride-dependent GABA transporter 1 (Mus musculus) (UniProt P31648). Description: Residual mouse GAT1-mediated [3H]GABA uptake expressed in human HEK cells at 1 mM. To be noted: HEK293.
For assay [7], the system named is GABA transporter Slc6a13 (Mus musculus). Nature of the assay: Residual mouse GAT3-mediated [3H]GABA uptake expressed in human HEK cells at 1 mM. To be noted: HEK293.
The target of assay [8] is T1, GABA transporter 4 (Mus musculus) (UniProt P31650).
T1 sequence (whole entry): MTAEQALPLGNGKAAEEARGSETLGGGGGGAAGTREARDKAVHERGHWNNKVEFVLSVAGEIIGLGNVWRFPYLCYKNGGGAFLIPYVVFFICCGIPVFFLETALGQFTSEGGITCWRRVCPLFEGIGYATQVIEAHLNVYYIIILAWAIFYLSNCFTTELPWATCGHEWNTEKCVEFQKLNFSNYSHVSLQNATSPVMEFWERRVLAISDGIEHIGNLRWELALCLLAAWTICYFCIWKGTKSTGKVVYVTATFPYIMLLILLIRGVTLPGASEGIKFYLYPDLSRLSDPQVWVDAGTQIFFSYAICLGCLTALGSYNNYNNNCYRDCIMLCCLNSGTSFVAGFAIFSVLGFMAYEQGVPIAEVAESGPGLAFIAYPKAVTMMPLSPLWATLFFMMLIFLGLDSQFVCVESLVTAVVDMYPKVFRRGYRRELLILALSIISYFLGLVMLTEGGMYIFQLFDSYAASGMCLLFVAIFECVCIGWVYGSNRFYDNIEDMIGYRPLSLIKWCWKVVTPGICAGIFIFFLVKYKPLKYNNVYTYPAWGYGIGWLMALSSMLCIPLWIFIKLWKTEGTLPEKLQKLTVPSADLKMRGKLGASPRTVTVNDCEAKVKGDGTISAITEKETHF
Description: Residual mouse GAT4-mediated [3H]GABA uptake expressed in human HEK cells at 1 mM. The note with it: HEK293.

Assay [9] concerns betaine/GABA transporter BGT-1 (Slc6a12, Mus musculus). Description: Residual mouse GAT2-mediated [3H]GABA uptake expressed in human HEK cells at 1 mM. The note with it: HEK293.
The species named for assay [10] is Mus musculus. Nature of the assay: Selectivity ratio of IC50 for mouse GAT3 to IC50 for mouse GAT1.
The species named for assay [11] is Mus musculus. Nature of the assay: Selectivity ratio of IC50 for mouse GAT3 to IC50 for mouse GAT4.

pIC50: −log10 of the molar value.

The molecule `c1ccc(C(CCCNCc2nnnn2C2CCCCC2)c2ccccc2)cc1` displayed a level, % of control in the assay with HEK293 of 43.2%. In [1], the residual activity (commonly the signal under treatment as a percentage of the control signal) is 70.6%.
Consider `c1ccc2c(c1)c1ccccc1n2CCCNCc1nnn[nH]1`, for which, in the assay with HEK293, the level, % of control is 78.7%. The residual activity in assay [2] is 83.6%; in assay [1], 86.3%; in assay [3] it was 81.6%.
On the same counts, the results for `c1ccc(C(NCc2nnn[nH]2)c2ccccc2)cc1` are 85.4%, 94.2%, 69.7% and 94.2%.
Turning to `c1ccc(C(CNCc2nnnn2C2CCCCC2)c2ccccc2)cc1`, in [4], the pIC50 (usually the IC50 on a negative log10 scale, so that one unit is a factor of ten) is 4.35. Also, the figures for the residual activity in assay [1] and in assay [3] were 59.1% and 75.9%, respectively.
With `C1CC(c2nnn[nH]2)CCN1`, the pIC50 in assay [5] is above 4.00.
In turn, `CC(C)(C)CC(C)(C)n1nnnc1CNCCC=C(c1ccccc1)c1ccccc1` gave a pIC50 in assay [4] of 4.74. Besides, the residual activity in assay [1] was 75.4%; in [3] it was 54.9%.
Turning to `NCc1nnn[nH]1`, the residual activity in assay [6] came to 85.1%; in assay [7] it was 66.5%; in [8] it was 78.9%; in assay [9], 59.4%.
Turning to `C(CNCc1nnnn1C1CCCCC1)=C(c1ccccc1)c1ccccc1`, the pIC50 in [4] is 4.29. Moreover, the residual activity in assay [1] worked out at 62.9%.
With `C1CN(Cc2nnn[nH]2)CCN1`, the residual activity in assay [6] stood at 90%; in assay [7], 102%; in assay [8] it was 101%; in assay [9], 75.4%.
For `c1ccc(Cn2nnnc2CNCCC(c2ccccc2)c2ccccc2)cc1`, the residual activity in [2] came to 51.7%; in assay [1], 73.9%; in assay [3], 61.6%. In assay [4], the negative-log IC50 (pIC50) is 4.20.
`NCCc1nnn[nH]1`: the pIC50 in assay [5] was above 4.00.
In assay [4], `CC(C)(C)CC(C)(C)n1nnnc1CNCCCC(c1ccccc1)c1ccccc1` showed a negative-log IC50 (pIC50) of 4.53. Moreover, the residual activity in [1] was determined as 63.8%.
In the case of `NCC(=O)O`, the residual activity in assay [6] worked out at 83.1%; in assay [8] it was 69.7%.
On to `C(CNCc1nnn[nH]1)=C(c1ccccc1)c1ccccc1`, for which, in the assay with HEK293, the level, % of control was 79.6%. The residual activity was 46.2% in assay [2], 80.5% in assay [1] and 82% in [3].
The molecule `c1ccc(C(CNCc2nnn[nH]2)c2ccccc2)cc1` gave a level, % of control with HEK293 of 71.2%. Moreover, the residual activity is 63.5% in assay [2], 48.2% in assay [1] and 85.8% in assay [3].
On to `CC(C)(C)CC(C)(C)n1nnnc1CNCCC(c1ccccc1)c1ccccc1`, for which the Ratio IC50 in the assay listed under Mus musculus [10] came to 12; in the assay filed under Mus musculus [11], 4. In [4], the pIC50 was 4.53. Moreover, the residual activity in assay [1] was determined as 70.7%; in [3], 77.1%.
On to `C1CN(Cc2nnn[nH]2)CCO1`, for which the residual activity in [6] worked out at 90.6%; in assay [7], 87.8%; in assay [8], 90.8%; in assay [9], 88%.
With `C1=C(c2nnn[nH]2)CCNC1`, the pIC50 in assay [5] was above 4.00.
On to `NCCNCc1nnn[nH]1`, for which the residual activity came to 81.7% in assay [6], 86.3% in assay [7], 60.7% in assay [8] and 80% in [9].
`CCCCNCc1nnn[nH]1` gave a level, % of control with HEK293 of 71.5%. Also, the residual activity came to 74% in assay [2], 105% in assay [1] and 65.3% in assay [3].
`c1ccc(Cn2nnnc2CNC(c2ccccc2)c2ccccc2)cc1` came in with a level, % of control in the assay on HEK293 of 57.2%. The residual activity in [1] came to 81.1%; in [3], 84.5%.
As for `CC(C)(C)CC(C)(C)n1nnnc1CNCC(c1ccccc1)c1ccccc1`, the residual activity in assay [2] was 53.8%; in assay [1], 83.3%; in assay [3], 63.5%. This molecule also showed a negative-log IC50 (pIC50) in [4] of 4.17.
In turn, `c1ccc(Cn2nnnc2CNCC(c2ccccc2)c2ccccc2)cc1` displayed a level, % of control with HEK293 of 52.3%. Besides, the residual activity in assay [1] was determined as 72.4%; in [3], 67.1%.
As to `CC(C)(C)CC(C)(C)n1nnnc1CN1CCNCC1`, in the assay on HEK293, the level, % of control was 78.4%. In addition, the residual activity in assay [2] was determined as 81.4%; in assay [1], 90.2%; in assay [3], 106%.
On the same counts, the results for `C(CCNCc1nnnn1Cc1ccccc1)=C(c1ccccc1)c1ccccc1` are 53.1%, 53.5%, 69.4% and 84.1%.
Molecule `C1CNCC(c2nnn[nH]2)C1` (stereo unspecified) showed a pIC50 in [5] above 4.00.
In assay [4], `c1ccc(C(CCNCc2nnnn2C2CCCCC2)c2ccccc2)cc1` had a pIC50 of 4.46. In addition, the residual activity in assay [1] turned out to be 54.6%.
With `c1ccc(C(CCNCc2nnn[nH]2)c2ccccc2)cc1`, the level, % of control in the assay on HEK293 is 80.5%. In addition, the residual activity in assay [2] was 72.6%; in [1], 100%; in assay [3], 53.2%.
As to `C(CCNCc1nnn[nH]1)=C(c1ccccc1)c1ccccc1`, the level, % of control in the assay with HEK293 came to 101%. Also, the residual activity was determined as 73.8% in assay [2], 86.1% in [1] and 76.9% in assay [3].
The molecule `C(CCNCc1nnnn1C1CCCCC1)=C(c1ccccc1)c1ccccc1` yielded a level, % of control in the assay with HEK293 of 58.2%. The residual activity in assay [1] turned out to be 64.5%; in [3] it was 69.5%.
On to `CC(C)(C)CC(C)(C)n1nnnc1CNCCN`, for which the residual activity in assay [6] turned out to be 133%; in assay [7] it was 71.1%; in [8] it was 92.5%; in [9], 142%.
Take `c1ccc(C(NCc2nnnn2C2CCCCC2)c2ccccc2)cc1`: the negative-log IC50 (pIC50) in assay [4] is 4.54. Also, the residual activity in assay [1] came out at 54.8%.
In [5], `NCCCc1nnn[nH]1` had a negative-log IC50 (pIC50) above 4.00.
`c1ccc(C(CCCNCc2nnn[nH]2)c2ccccc2)cc1` gave a level, % of control with HEK293 of 87.4%. Besides, the values for the residual activity in assay [2], in assay [1] and in assay [3] were 75.1%, 82% and 89.3%, respectively.
Turning to `CCCCNCc1nnnn1C(C)(C)CC(C)(C)C`, the residual activity was found to be 49% in [2], 83.3% in [1] and 60.3% in [3]. In [4], this molecule gave a negative logarithm of the IC50 (pIC50) of 4.31.
As to `CC(C)(C)CC(C)(C)n1nnnc1CNC(c1ccccc1)c1ccccc1`, in the assay with HEK293, the level, % of control was 56.9%. Moreover, the residual activity in [1] was 85.6%; in [3], 81.4%.
On to `c1ccc(Cn2nnnc2CNCCCC(c2ccccc2)c2ccccc2)cc1`, for which the level, % of control in the assay with HEK293 amounted to 49.6%. Further, the residual activity in assay [1] worked out at 68.1%.
In the case of `CC(C)(C)CC(C)(C)n1nnnc1CNCC=C(c1ccccc1)c1ccccc1`, in assay [4], the negative-log IC50 (pIC50) was 4.58. In addition, in [1], the residual activity was found to be 65.7%.
`C(CNCc1nnnn1Cc1ccccc1)=C(c1ccccc1)c1ccccc1` showed a pIC50 in assay [4] of 4.38. Moreover, in [1], the residual activity was determined as 57.3%.
With `CC(C)(C)CC(C)(C)n1nnnc1CN1CCOCC1`, the level, % of control with HEK293 is 90.5%. Besides, the residual activity stood at 63.3% in assay [2], 73.4% in assay [1] and 99% in assay [3].
In the assay with HEK293, `CC(C)(C)CC(C)(C)n1nnnc1CNCCCn1c2ccccc2c2ccccc21` returned a level, % of control of 59.7%. The results for the residual activity in assay [2], in assay [1] and in assay [3] were 68.8%, 75.1% and 72.6%, respectively.
